The record followed here is paper PMC3983340 (Journal of Medicinal Chemistry, 2014).

As a reminder, the IC50 is the concentration at which inhibition is half-maximal. The low end stands for greater potency, the high end for weaker potency.

Test [1] has as its target T1, C. glabrata DHFR (CgDHFR) (Candida glabrata, UniProt Q6FPH0).
T1 sequence (Q6FPH0 1-217): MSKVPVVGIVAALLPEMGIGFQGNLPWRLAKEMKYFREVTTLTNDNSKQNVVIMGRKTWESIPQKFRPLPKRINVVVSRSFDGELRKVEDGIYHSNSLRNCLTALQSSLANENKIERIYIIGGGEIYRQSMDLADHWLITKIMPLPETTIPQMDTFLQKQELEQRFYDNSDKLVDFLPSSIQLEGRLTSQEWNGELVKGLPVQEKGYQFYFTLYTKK
In words: DHFR enzyme inhibition. Type of test: biochemical.

Test [2] concerns C. albicans (strain SC5314). Nature of the test: Antifungal activity. The test is classed as cell-based. In short, it runs like this: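 SC5314 from −80 °C glycerol stock streaked on YM agar (37 °C, 48 h); colonies cultured in glucose–salt–biotin medium, pH 7.1, at 25 °C for 18 h (also printed as 30 °C, 24–36 h). Diluted to 1 × 10^5–1 × 10^6 cells/mL in GSB over test compound in DMSO (1 μL per 100 μL). Alamar Blue added after 24 h; MIC from absorbance-maximum shift 570→600 nm. Amphotericin B, itraconazole controls.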

In test [1], `CCc1nc(N)nc(N)c1C#CC(C)c1cc(OC)cc(-c2ccncc2)c1` (stereo not drawn) [Compound 1] yielded an IC50 of 89 nM.

In the case of `COc1ccc(-c2ccccc2)cc1C(C)C#Cc1c(C)nc(N)nc1N` (stereo not drawn) [Compound 2], the “MIC C. albicans in the presence of 0.01% Triton X-100” value in test [2] is listed as “do inhibit the growth of C. albicans”.

Regarding `CCc1nc(N)nc(N)c1C#CC(C)c1ccc(-c2ccc(C)cc2)nc1` (stereo not drawn) [Compound 47, 6-Ethyl-5-[3-(6-p-tolyl-pyridin-3-yl)-but-1-ynyl]-pyrimidine-2,4-diamine], the “MIC C. albicans in the presence of 0.01% Triton X-100” value in test [2] is listed as “not significantly changed”.
